From ChEMBL document CHEMBL1121608, “Modification of the 5' position of purine nucleosides. 2. Synthesis and some cardiovascular properties of adenosine-5'-(N-substituted)carboxamides” (J Med Chem, 1980)

Experiments:
[1] = test system: Canis familiaris; test: Total time in minutes elapsed from the initiation of the change until return to the pretest value of blood pressure in coronary sinus of anesthetized dog at intravenous dosage of 10 mg/kg; format: functional, Canis lupus familiaris
[2] = test system: Canis familiaris; test: Total time in minutes elapsed from the initiation of the change until return to the pretest value of heart rate in coronary sinus of anesthetized dog at intravenous dosage of 10 mg/kg; format: functional, Canis lupus familiaris
[3] = test system: Canis familiaris; test: Total time in minutes elapsed from the initiation of the change until return to the pretest value of oxygen partial pressure in coronary sinus of anesthetized dog at intravenous dosage of 10 mg/kg; format: functional, Canis lupus familiaris
Outline: (§1)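 Open-chest anesthetized dogs given compound by intravenous injection. Coronary sinus PO2 was monitored, and duration was the total time in minutes from the onset of the change until return to the pretest value.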

[4] = test system: Canis familiaris; test: Tested for the percent increase in aortic blood pressure (BP) in open chest anesthetized dog at intravenous dosage of 10.00 mg/kg; format: functional, Canis lupus familiaris, Artery
Outline: (§2)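 Open-chest anesthetized dogs, compound given iv at the stated dose. Aortic blood pressure is reported as the change from the control (pre-dose) value. Other set-up follows the group's earlier cardiovascular protocol.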

[5] = test system: Canis familiaris; test: Tested for percent increase in coronary sinus partial pressure of oxygen (PO2) in open chest anesthetized dog at intravenous dosage of 10.00 mg/kg; format: functional, Canis lupus familiaris
[6] = Lethal dose in mice after intraperitoneal administration; format: toxicity, organism-based; settings: mouse, in vivo, ip
Outline: (§3)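 Male and female mice, three per dose group, were given the compound by the stated route in increments of 0.5 log doses. The LD50 was estimated as an approximate value.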

[7] = Lethal dose in mice after peroral administration; format: toxicity, organism-based; settings: mouse, in vivo, po; outline: as §3
[8] = test system: Canis familiaris; test: Total time in minutes elapsed from the initiation of the change until return to the pretest value of blood pressure in coronary sinus of anesthetized dog at intravenous dosage of 1 mg/kg; format: functional, Canis lupus familiaris
[9] = test system: Canis familiaris; test: Total time in minutes elapsed from the initiation of the change until return to the pretest value of heart rate in coronary sinus of anesthetized dog at intravenous dosage of 1 mg/kg; format: functional, Canis lupus familiaris
[10] = test system: Canis familiaris; test: Total time in minutes elapsed from the initiation of the change until return to the pretest value of oxygen partial pressure in coronary sinus of anesthetized dog at intravenous dosage of 1 mg/kg; format: functional, Canis lupus familiaris; outline: as §1
[11] = test system: Canis familiaris; test: Tested for percent increase in coronary sinus partial pressure of oxygen (PO2) in open chest anesthetized dog at intravenous dosage of 1.00 mg/kg; format: functional, Canis lupus familiaris
[12] = test system: Canis familiaris; test: Tested for the percent increase in aortic blood pressure (BP) in open chest anesthetized dog at intravenous dosage of 1.00 mg/kg; format: functional, Canis lupus familiaris, Artery; outline: as §2
[13] = test system: Canis familiaris; test: Total time in minutes elapsed from the initiation of the change until return to the pretest value of blood pressure in coronary sinus of anesthetized dog at intravenous dosage of 0.01 mg/kg; format: functional, Canis lupus familiaris
[14] = test system: Canis familiaris; test: Total time in minutes elapsed from the initiation of the change until return to the pretest value of heart rate in coronary sinus of anesthetized dog at intravenous dosage of 0.01 mg/kg; format: functional, Canis lupus familiaris
[15] = test system: Canis familiaris; test: Total time in minutes elapsed from the initiation of the change until return to the pretest value of oxygen partial pressure in coronary sinus of anesthetized dog at intravenous dosage of 0.01 mg/kg; format: functional, Canis lupus familiaris
[16] = test system: Canis familiaris; test: Tested for percent increase in coronary sinus partial pressure of oxygen (PO2) in open chest anesthetized dog at intravenous dosage of 0.01 mg/kg; format: functional, Canis lupus familiaris
[17] = test system: Canis familiaris; test: Tested for the percent increase in aortic blood pressure (BP) in open chest anesthetized dog at intravenous dosage of 0.01 mg/kg; format: functional, Canis lupus familiaris, Artery; outline: as §2
[18] = test system: Canis familiaris; test: Total time in minutes elapsed from the initiation of the change until return to the pretest value of blood pressure in coronary sinus of anesthetized dog at intravenous dosage of 0.1 mg/kg; format: functional, Canis lupus familiaris
[19] = test system: Canis familiaris; test: Total time in minutes elapsed from the initiation of the change until return to the pretest value of heart rate in coronary sinus of anesthetized dog at intravenous dosage of 0.1 mg/kg; format: functional, Canis lupus familiaris
[20] = test system: Canis familiaris; test: Total time in minutes elapsed from the initiation of the change until return to the pretest value of oxygen partial pressure in coronary sinus of anesthetized dog at intravenous dosage of 0.1 mg/kg; format: functional, Canis lupus familiaris
[21] = test system: Canis familiaris; test: Tested for percent increase in coronary sinus partial pressure of oxygen (PO2) in open chest anesthetized dog at intravenous dosage of 0.10 mg/kg; format: functional, Canis lupus familiaris; settings: dose 0.1 mg/kg
[22] = test system: Canis familiaris; test: Tested for the percent increase in aortic blood pressure (BP) in open chest anesthetized dog at intravenous dosage of 0.10 mg/kg; format: functional, Canis lupus familiaris, Artery; settings: dose 0.1 mg/kg; outline: as §2
[23] = test system: Canis familiaris; test: tested for the percent increase in heart rate (HR) in open chest anesthetized dog at intravenous dosage of 0.10 mg/kg; format: functional, Canis lupus familiaris; settings: dose 0.1 mg/kg

Row | Structure (SMILES) | Duration [1] | Duration [2] | Duration [3] | BP [4] | PO2 [5] | LD50 [6] | LD50 [7] | Duration [13] | Duration [14] | Duration [15] | PO2 [16] | also measured
1 | Nc1ncnc2c1ncn2C1O[C@H](C(=O)Nc2ccc(F)cc2)[C@@H](O)[C@H]1O (stereo not given in full) | 0 min | 0 min | 20 min | 0% | 30% | 500 mg/kg | > 1000 mg/kg |  |  |  |  | 
2 | CN(C)CCNC(=O)[C@H]1OC(n2cnc3c(N)ncnc32)[C@H](O)[C@@H]1O (stereo not given in full) | 15 min | 15 min | 2 min | 5% | 13% | 20 mg/kg | 500 mg/kg |  |  |  |  | 
3 | C=CCN(CC=C)C(=O)[C@H]1OC(n2cnc3c(N)ncnc32)[C@H](O)[C@@H]1O (stereo not given in full) |  |  |  |  |  | > 300 mg/kg | > 300 mg/kg |  |  |  |  | Duration [8]: 0 min; Duration [9]: 0 min; Duration [10]: 40 min; PO2 [11]: 66%; BP [12]: 0%
4 | C=CCNC(=O)[C@H]1OC(n2cnc3c(N)ncnc32)[C@H](O)[C@@H]1O (stereo not given in full) |  |  |  |  |  | 200 mg/kg | > 1000 mg/kg | 0 min | 0 min | 20 min | 129% | BP [17]: 0%
5 | Nc1ncnc2c1ncn2[C@@H]1O[C@H](C(=O)NC2CCC2)[C@@H](O)[C@H]1O |  |  |  |  |  | 2 mg/kg | 5 mg/kg | 90 min | 48 min | 90 min | 79% | 
6 | CC1(C)OC2[C@@H](C(=O)NC3CC3)O[C@@H](n3cnc4c(N)ncnc43)[C@H]2O1 (stereo not given in full) | 1 min | 1 min | 60 min | 26% | 9% | > 300 mg/kg | > 300 mg/kg |  |  |  |  | 
7 | Nc1ncnc2c1ncn2C1O[C@H](C(=O)NCc2ccco2)[C@@H](O)[C@H]1O (stereo not given in full) |  |  |  |  |  |  |  |  |  |  |  | Duration [8]: 20 min; Duration [9]: 20 min; Duration [10]: 20 min; PO2 [11]: 22%; BP [12]: 1%
8 | CCNC(=O)[C@H]1O[C@@H](n2cnc3c(N)ncnc32)[C@H]2OC(C)(C)OC12 (stereo not given in full) | 0 min | 16 min | 30 min | 0% | 27% |  |  |  |  |  |  | 
9 | Nc1ncnc2c1ncn2C1O[C@H](C(=O)Nc2ccccc2)[C@@H](O)[C@H]1O (stereo not given in full) |  |  |  |  |  | > 1000 mg/kg | > 1000 mg/kg |  |  |  |  | Duration [8]: 0 min; Duration [9]: 7 min; Duration [10]: 120 min; PO2 [11]: 127%; BP [12]: 0%
10 | Nc1ncnc2c1ncn2[C@@H]1O[C@H](C(=O)NC2CCCC2)[C@@H](O)[C@H]1O |  |  |  |  |  | 200 mg/kg | 200 mg/kg |  |  |  |  | Duration [18]: 120 min; Duration [19]: 120 min; Duration [20]: 120 min; PO2 [21]: 83%; BP [22]: 12%; HR [23]: 25%
11 | CCOC(=O)CNC(=O)[C@H]1OC(n2cnc3c(N)ncnc32)[C@H](O)[C@@H]1O (stereo not given in full) | 30 min | 11 min | 30 min | 6% | 9% | > 300 mg/kg | > 300 mg/kg |  |  |  |  | 
12 | CCNC(=O)[C@H]1O[C@@H](n2cnc3c(N)ncnc32)[C@H](O)[C@@H]1O [NECA] |  |  |  |  |  | 0.5 mg/kg | 5 mg/kg | 120 min | 345 min | 345 min | 250% | 
13 | CC(C)NC(=O)[C@H]1OC(n2cnc3c(N)ncnc32)[C@H](O)[C@@H]1O (stereo not given in full) |  |  |  |  |  | 5 mg/kg | 5 mg/kg | 70 min | 240 min | 240 min | 43% | 
